# PGE2 EP2 inh: EP2 receptor (human) inhibition. inhibition, % at 25 µM. P43116. C6 glioma cells expressing human EP2, cAMP TR-FRET; cells stimulated with saturating PGE2. hit rate 0.52% among 260,000;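 active = percent inhibition above 40 after rounding to a whole number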;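 note: rat C6 glioma host cells with rolipram phosphodiesterase inhibitor present; the protocol text gives 20 µM as final concentration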
# Target sequence (P43116 whole entry, looked up): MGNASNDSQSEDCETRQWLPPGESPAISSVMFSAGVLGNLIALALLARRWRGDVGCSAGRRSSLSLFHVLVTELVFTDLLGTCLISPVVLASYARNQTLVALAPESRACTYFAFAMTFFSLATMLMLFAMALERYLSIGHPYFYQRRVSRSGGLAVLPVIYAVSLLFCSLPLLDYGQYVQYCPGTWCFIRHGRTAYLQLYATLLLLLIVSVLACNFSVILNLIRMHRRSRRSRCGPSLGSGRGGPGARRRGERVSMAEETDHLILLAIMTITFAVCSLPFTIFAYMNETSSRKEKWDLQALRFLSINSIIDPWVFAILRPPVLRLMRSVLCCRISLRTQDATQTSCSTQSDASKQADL
# NPY-Y2 antag: blocks the human neuropeptide Y Y2 receptor. P49146. NPY-Y2 expressing cells, antagonist mode. inhibition, % at 2.7 µM. hit rate 0.99% among 140,000; in the data active = inhibition above about 17%;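 note: 0% = vehicle with agonist challenge and 100% = reference antagonist with challenge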
# NPY Y1 blocker: NPY-Y1 (human) receptor antagonism | P25929 | inhibition, % at 3.6 µM | HEK293-CNG Y1 cells, membrane potential fluorescence; NPY at EC95, then isoproterenol | hit rate 1% among 200,000;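 active = inhibition above the campaign mean inhibition of all tested compounds plus 3 SD, cut at about 20% in these data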;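 note: 0% = DMSO wells given NPY plus isoproterenol and 100% = isoproterenol alone without NPY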
#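 Material: HEK293 Y1/CNG channel cell line; also added: NPY (25 nM), isoproterenol (1 µM), Ro 20-1724 (25 µM); doses: one concentration, 3.6 µM, in 0.4% DMSO; schedule: compound incubation 1 h at room temperature, readout 45 min post-stimulation; technique: membrane potential fluorescence; measure: fluorescence ratio normalized to % inhibition between controls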
# EP2 mod: modulators of human EP2 prostaglandin E2 receptor | EP2-expressing cells, cAMP HTRF FRET, PGE2 co-stimulation | P43116 | hit rate 0.83% among 260,000 | induction, % at 25 µM | AID 940;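 active = compounds whose cAMP rise, as percent of the full-agonist control response, exceeds 60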;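 note: rat C6 glioma line stably carrying human EP2 under a CMV promoter; the protocol text gives 20 µM as final concentration; 100% = response of wells given 1 µM PGE2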
# NPY1 pot ag: human NPY-Y1 potentiation or agonism, primary screen; P25929; NPY-Y1 expressing cells, potentiator/agonist activation; activation, % at 3.6 µM; hit rate 0.37% among 220,000; AID 1304; in the data active = activation above about 33%, passing the limit was not always enough;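 note: cells stimulated with NPY at EC10 then isoproterenol at EC100; 0% = low agonist plus stimulus and 100% = saturating agonist plus stimulus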
# NPY2 pot ag: potentiates or activates human NPY-Y2 receptor | P49146 | cells expressing NPY-Y2, potentiator/agonist read-out | activation, % at 3.6 µM | hit rate 0.45% among 220,000 | AID 1359; in the data active = activation above about 27%;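 note: cells stimulated with NPY near EC25 plus isoproterenol at EC100; 0% = vehicle plus submaximal agonist and 100% = vehicle plus saturating agonist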
# EP2 confirm: EP2 receptor cAMP induction, counter-screens negative; C6 glioma EP2 cells, cAMP HTRF induction; plus low (about EC15) PGE2 agonist; shares compounds with EP2 mod; hit rate 47% among 1,300; AID 1080; calls only at 20 µM (by protocol);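 active = cAMP induction above 50% in the main assay while under 30% in all four parallel counter assays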;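 note: rat C6 glioma cells stably expressing human EP2 receptor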
# * = called active by the depositor; i = inactive; / = not tested or not shown; + = active, no number; ! = not active in a repeat. The list is not random: actives were taken first. Their share in the collection is about 2.8%.
SMILES,PGE2 EP2 inh,NPY-Y2 antag,NPY Y1 blocker,EP2 mod,NPY1 pot ag,NPY2 pot ag,EP2 confirm
O=C(O)c1nc2nc(Cl)c(Cl)nc2[nH]1,4.1,/,/,63.5*!,-1.8,5.5,i
CC1=C(C#N)C(c2ccccc2O)C(C#N)=C(C)N1,11.4,/,-1.9,21.7,14.8,11.3,/
O=C(NCCn1nc(-c2ccco2)ccc1=O)C1(c2ccccc2)CCCC1,3.5,/,/,-10.1,/,/,/
CCCCn1c(-c2csc(CCC)c2)n[nH]c1=S,14.9,/,6.2,58.5,-7.6,-15.6,i
C=CCN1C(=O)/C(=C/c2ccc(O)c(OC)c2)S/C1=N/c1nccs1,6.2,-1.5,1.0,69.8*,1.6,-1.8,+
FC(F)(F)c1cc(-c2ccccc2)nc2nc(N3CCOCC3)sc12,10.3,/,5.2,67.1*,-21.6,3.2,+
CCOc1ccc(CC(=O)N[C@@H](C)Cn2nnc3ccccc32)cc1,5.6,/,/,-2.1,/,/,/
Cc1ccccc1N(CC(=O)NC1CCCC1)C(=O)CN1C(=O)COc2ccccc21,7.9,/,/,3.4,/,/,/
OC(CNCCc1ccccc1)COc1ccc(OCC(O)CNCCc2ccccc2)cc1 (centres undefined),14.1,/,/,-52.0,-6.2,0.7,/
CC(=O)Nc1ccccc1-c1nc2ccccc2nc1OCC(=O)c1ccc(Br)cc1,4.6,1.4,8.7,15.8,7.9,-2.5,/
Cc1ccc(CNc2cc(-c3nn4c(C)nnc4s3)ccc2C)s1,/,7.7,6.5,33.5,-16.3,-8.4,/
Cc1onc(-c2ccccc2)c1C(=O)N[C@@H]1C(=O)N2[C@@H]1SC(C)(C)[C@@H]2C(=O)O,/,2.2,0.5,26.0,-10.0,8.6,/
CCSc1nc2c(c(=O)n(C)c(=O)n2C)n1Cc1ccccc1Cl,8.2,/,/,56.6,/,/,/
CCOC(=O)c1c(NC(=O)c2ccncc2)sc(C)c1C,7.2,/,6.4,74.2*,-11.2,1.9,+
CCOC(=O)c1c(N)sc2c1CCC(CC)C2 (centres undefined),11.1,1.2,3.1,65.7*,-4.0,-14.7,i
CC(=O)C(C)n1c(CN2CCN(C)CC2)nc2c1c(=O)n(C)c(=O)n2C (centres undefined),8.6,/,/,-3.9,/,/,/
COc1ccc(-c2nnc(SCC(=O)Nc3cc(OC)ccc3OC)o2)cc1,7.7,/,/,-66.2,/,/,/
Cc1cc(C)c2[nH]c(=O)c(CN(Cc3nnnn3Cc3ccc(F)cc3)CC3CCCO3)cc2c1 (centres undefined),4.4,/,/,19.7,/,/,/
COc1ccc(CN(C)CC(=O)Nc2ccccc2-c2ccccc2)c(OC)c1,1.4,/,9.7,12.6,-12.5,-4.3,/
COc1ccccc1NC(=O)c1ccc(NC(=O)CN(C)Cc2ccccc2F)cc1,1.3,/,12.3,-54.1,-17.9,-28.7,/
O=C(Nc1ccccc1Oc1ccccc1)c1cnccn1,3.8,0.9,4.6,70.8*,-14.9,3.9,+
Cc1cnn(-c2nc(-c3ccccc3)cc(-c3ccccc3)n2)c1,4.8,/,10.6,66.6*,-26.7,-20.3,+
C=CCn1c(=O)c(C(=O)NCCc2ccccc2)c(O)c2ccccc21,8.4,7.9,5.5,66.8*,-9.2,-3.7,i
O=C(CN1CCCC(O)C1)N1c2ccccc2Sc2ccc(C(F)(F)F)cc21 (centres undefined),5.7,3.7,-3.6,14.8,-18.8,10.1,/
CSc1ccccc1C(=O)Nc1nc2ccccc2[nH]1,4.7,/,0.4,-40.5,-13.5,-3.2,/
SMILES,PGE2 EP2 inh,NPY-Y2 antag,NPY Y1 blocker,EP2 mod,NPY1 pot ag,NPY2 pot ag,EP2 confirm
NS(=O)(=O)c1ccc(NCc2cnc3ccccc3n2)cc1,9.9,/,/,71.1*,/,/,i
Cc1ncc(-c2ccncc2)c(C2CCCN(C(=O)Cc3ccccc3F)C2)n1 (centres undefined),/,/,/,-9.6,/,/,/
COc1ccccc1C1(O)CCN(Cc2ccc(-n3cccn3)cc2)CC1,5.3,/,/,-74.0,/,/,/
Cc1nc2c(c(C)nn2-c2ccccc2)c(C)c1Cl,7.0,1.8,8.1,77.1*,-27.7,-2.2,i
CCN(CC(=O)Nc1c(F)cccc1F)C(=O)Cc1ccccc1,9.7,/,2.7,4.7,-1.8,4.1,/
Cc1cc(N)c2cc(NC(=O)Nc3ccc4nc(C)cc(N)c4c3)ccc2n1,48.7*,/,/,61.5*,/,/,i
CCc1n[nH]c(=S)n1/N=C/c1ccc2c(c1)OCO2,9.0,4.0,4.8,21.8,-5.5,-14.7,/
O=C(c1cccnc1)C1CCN(C(=O)Cc2c(F)cccc2Cl)CC1,3.5,/,/,-6.6,/,/,/
C#CCOc1c(Cl)cc(C=C2C(=O)NC(=O)NC2=O)cc1OCC,13.5,/,/,-60.1,/,/,/
COc1ccc(CC(=O)NCc2nc(-c3ccncc3)n[nH]2)cc1OC,7.1,/,/,10.3,/,/,/
COc1cc(-c2noc(-c3cccc(Cl)c3)n2)cc(OC)c1OC,2.1,2.5,-4.9,54.9,-8.4,10.4,+
Cc1ccc(C(=O)Nc2ccccc2C(=O)NCc2ccccc2)cc1,2.4,8.2,1.9,67.4*,0.3,-9.8,i
S=c1[nH]nc(Cc2ccccc2)n1Cc1ccco1,-1.1,0.1,0.8,53.1,-12.5,2.0,i
C=CCOc1ccc2c(c1)C(=NO)c1cc(OCC=C)ccc1-2,8.3,2.7,1.7,83.2*,-2.7,7.0,+
Cc1cc2cc(CN(Cc3ccco3)C(=O)Nc3cccc(Cl)c3)c(=O)[nH]c2cc1C,13.8,/,/,11.8,/,/,/
CCCC(c1nnnn1C1CCCCC1)N(Cc1cc2ccc(C)cc2[nH]c1=O)C1CCCC1 (centres undefined),5.7,/,/,26.3,/,/,/
Cc1cc(C=C(C#N)C#N)c(C)n1-c1ccccc1,14.5,5.6,5.2,5.3,-15.0,-17.2,/
CCOC(=O)c1c(NC(=O)c2cccs2)sc(C)c1CC,9.1,3.2,3.2,59.3,-19.2,-18.0,i
CCS(=O)(=O)Nc1ccc(-c2nnc(SCC(=O)Nc3ccc(OC)cc3)o2)cc1,7.6,/,/,-26.5,/,/,/
Cc1oc(-c2ccccc2)cc1C(=O)Nc1ccccc1,13.1,8.0,12.4,-33.2,-9.1,-26.8,/
COc1cc(-c2nc(-c3cccc(C)c3)no2)cc(OC)c1OC,15.6,3.2,6.2,61.0*,-33.5,-18.2,i
Cc1ncc(-c2ccncc2)c(C2CCN(C(=O)N3CCCCC3)CC2)n1,/,/,/,-25.4,/,/,/
COc1cc(C)c2c(c1C=O)Oc1c(c(C)c(O)c3c1C(O)OC3=O)OC2=O (centres undefined),6.8,/,-0.7,28.3,-9.0,-21.6,/
CCOC(=O)C1=NN(c2cccc(C)c2)C2(S1)SC(C(C)=O)=C(C)N2c1ccccc1 (centres undefined),1.8,31.7*,29.5*,78.0*,-30.3,-11.2,+
Cc1cc(C(=O)Nc2cccc(/C=C/C(=O)O)c2)c(C)o1,2.8,1.6,3.6,99.0*,-10.8,-20.7,+
COc1c(Cl)cc(Cl)cc1C(=O)n1nc(C)cc1C,7.9,1.6,-0.2,74.1*,-4.7,5.2,i
